Data on one molecule can be found in ChEMBL document CHEMBL1909580, “Branched-chain C-cyano pyranonucleosides: synthesis of 3'-C-cyano & 3'-C-cyano-3'-deoxy pyrimidine pyranonucleosides as novel cytotoxic agents” (Eur J Med Chem, 2011).

Each structure is given as a SMILES string. Activity calls are given as the source filed them. The rule behind the calls is not given here.

Usually IC50 stands for the concentration needed to halve the response being measured.

Assay [1] relates to Human immunodeficiency virus 2. The assay is described as follows: Antiviral activity against HIV-2 ROD infected in CEM cells assessed as inhibition of virus-induced cytopathicity at 100 uM. In kind it is functional, organism-based. The note with it: ISOLATE ROD, CCRF-CEM. An outline of the steps:
(§1)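 Virus stocks were titrated in CEM cells as CCID50. CEM cells at ~3 × 10^5 cells/ml were infected with ~100 CCID50 and immediately added to wells holding various test concentrations. After 4 days at 37 °C, giant cell formation was scored microscopically.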
(Protection from cytopathic effect is a common read-out in antiviral testing.)

Another assay deals with Feline coronavirus. Put plainly: Antiviral activity against Feline coronavirus infected in feline CRFK cells assessed as inhibition of virus-induced cytopathicity at 100 uM. In kind it is functional, organism-based. An outline of the steps:
(§2)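 Confluent cell monolayers in microtiter plates were inoculated with 100 CCID50 of virus in the presence of varying test concentrations. 1 CCID50 is the virus dose infecting 50% of cultures. Cytopathicity was scored once it was complete in untreated virus-infected controls.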

Assay [2] relates to Influenza A virus. The assay is described as follows: Antiviral activity against influenza A virus H1N1 infected in MDCK cells assessed as inhibition of virus-induced cytopathicity at 100 uM. In kind it is functional, organism-based. In short, it runs like this: (§3)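 Confluent cell monolayers were infected with 100 CCID50 of virus (1 CCID50 infects 50% of cultures) in the presence of varying concentrations of test compound. Virus-induced cytopathicity was scored once it was complete in the untreated infected controls.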

The test system of the next assay is Vaccinia virus. Put plainly: Antiviral activity against Vaccinia virus infected in human HEL cells assessed as inhibition of virus-induced cytopathicity at 100 uM. The note with it: Orthopoxvirus vaccinia. In kind it is functional, organism-based. In short, it runs like this:
as §3

The next assay deals with HeLa. The assay is described as follows: Cytostatic activity against human HeLa cells. In kind it is functional, cell-based. In short, it runs like this:
(§4)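 Cell proliferation was measured with the test agents present. IC50 is the concentration giving 50% inhibition of proliferation, given as the mean ± S.D. of 2–3 independent experiments.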

The subject of assay [3] is Vesicular stomatitis virus. Put plainly: Antiviral activity against VSV infected in human HEL cells assessed as inhibition of virus-induced cytopathicity at 100 uM. In kind it is functional, organism-based. An outline of the steps:
as §3

The test system of another assay is Influenza B virus. The assay is described as follows: Antiviral activity against influenza B virus infected in MDCK cells assessed as inhibition of virus-induced cytopathicity at 100 uM. In kind it is functional, organism-based. An outline of the steps:
as §3

The subject of assay [4] is Coxsackievirus B4. The assay is described as follows: Antiviral activity against Coxsackievirus B4 infected in african green monkey Vero cells assessed as inhibition of virus-induced cytopathicity at 100 uM. In kind it is functional, organism-based. In short, it runs like this:
as §2

A further assay has as its system Human respirovirus 3. The assay is described as follows: Antiviral activity against Parainfluenza 3 virus infected in african green monkey Vero cells assessed as inhibition of virus-induced cytopathicity at 100 uM. In kind it is functional, organism-based. An outline of the steps: as §2
The subject of another assay is Punta Toro virus. The assay is described as follows: Antiviral activity against Punta Toro virus infected in african green monkey Vero cells assessed as inhibition of virus-induced cytopathicity at 100 uM. In kind it is functional, organism-based. In short, it runs like this:
as §2

Assay [5] concerns Human immunodeficiency virus 1. Put plainly: Antiviral activity against HIV1 3B infected in CEM cells assessed as inhibition of virus-induced cytopathicity at 100 uM. In kind it is functional, organism-based. The note with it: CCRF-CEM. In short, it runs like this:
as §1

Another assay deals with L1210. Put plainly: Cytostatic activity against mouse L1210 cells. In kind it is functional, cell-based. In short, it runs like this:
as §4

The test system of assay [6] is Respiratory syncytial virus. Put plainly: Antiviral activity against RSV infected in human HeLa cells assessed as inhibition of virus-induced cytopathicity at 100 uM. In kind it is functional, organism-based. An outline of the steps: as §2
In assay [7] the test system is Influenza A virus. Put plainly: Antiviral activity against influenza A virus H3N2 infected in MDCK cells assessed as inhibition of virus-induced cytopathicity at 100 uM. In kind it is functional, organism-based. In short, it runs like this: as §3
The test system of another assay is Human alphaherpesvirus 1. Put plainly: Antiviral activity against HSV1 infected in human HEL cells assessed as inhibition of virus-induced cytopathicity at 100 uM. In kind it is functional, organism-based. In short, it runs like this: as §2
Another assay concerns Felid alphaherpesvirus 1. The assay is described as follows: Antiviral activity against Feline herpesvirus infected in […] cells assessed as inhibition of virus-induced cytopathicity at 100 uM. In kind it is functional, organism-based.
For assay [8], the system named is Coxsackievirus B4. The assay is described as follows: Antiviral activity against Coxsackievirus B4 infected in human HeLa cells assessed as inhibition of virus-induced cytopathicity at 100 uM. In kind it is functional, organism-based. In short, it runs like this: as §2
For the next assay, the system named is CCRF-CEM. The assay is described as follows: Cytostatic activity against human CEM cells. In kind it is functional, cell-based. In short, it runs like this:
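Uninfected CEM cells were run in parallel with the HIV assay for 4 days at 37 °C. IC50 is the concentration inhibiting cell proliferation by 50%, given as the mean ± S.D. of 2–3 independent experiments.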

For another assay, the system named is Human alphaherpesvirus 2. Put plainly: Antiviral activity against HSV2 infected in human HEL cells assessed as inhibition of virus-induced cytopathicity at 100 uM. In kind it is functional, organism-based. An outline of the steps: as §2
Assay [9] concerns Mammalian orthoreovirus 1. Put plainly: Antiviral activity against Reovirus1 infected in african green monkey Vero cells assessed as inhibition of virus-induced cytopathicity at 100 uM. In kind it is functional, organism-based. An outline of the steps:
as §2

Assay [10] has as its system Vesicular stomatitis virus. The assay is described as follows: Antiviral activity against VSV infected in human HeLa cells assessed as inhibition of virus-induced cytopathicity at 100 uM. In kind it is functional, organism-based. In short, it runs like this:
as §3

Consider `Cc1cn([C@@H]2O[C@H](CO)[C@@H](O)[C@@](O)(C#N)[C@H]2O)c(=O)nc1O`, for which the inhibition result (in assay [1]; in the assay with Feline coronavirus; in the assay with Influenza A virus [2]; in the assay with Vaccinia virus; in assay [3]; in the assay with Influenza B virus) was “inactive” each time. Also, the inhibition entry (in the assay with Coxsackievirus B4 [4]; in the assay with Human respirovirus 3; in the assay with Punta Toro virus; in assay [5]; in assay [6]; in the assay on Influenza A virus [7]) was “inactive” in each case. Further, the inhibition entry (in the assay on Human alphaherpesvirus 1; with Felid alphaherpesvirus 1; with Coxsackievirus B4 [8]; with Human alphaherpesvirus 2; in assay [9]; in assay [10]) was “inactive” in each case. For the same molecule, the values for the IC50 in the assay on HeLa, in the assay with L1210 and with CCRF-CEM were greater than 500 µM, 539 µM and greater than 500 µM, respectively.
